Source: ChEMBL document CHEMBL1221254, “Succinic acid amides as P2-P3 replacements for inhibitors of interleukin-1beta converting enzyme (ICE or caspase 1)” (Bioorg Med Chem Lett, 2010)

Tests used:
[1] = Half life in Wistar rat at 25 mg/kg, po; format: ADME, organism-based; set-up: dose 25 mg/kg, route oral; details: in vivo
Procedure, shortened: (§1)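 Wistar rats received 25 mg/kg orally in a vehicle of 10% DMSO, 11.25% Trappsol and D5W. Compound was measured in blood by LC/MS.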

[2] = Selectivity ratio of human ICE to caspase 3
[3] = Selectivity ratio of human ICE to caspase 4
[4] = Selectivity ratio of human ICE to caspase 6
[5] = Selectivity ratio of human ICE to caspase 8
[6] = Oral bioavailability in Wistar rat at 25 mg/kg; format: ADME, organism-based; details: in vivo; procedure, shortened: as §1
[7] = organism: Homo sapiens; experiment: Half life in human plasma

Compound | half-life [1] [min] | Selectivity ratio [2] | Selectivity ratio [3] | Selectivity ratio [4] | Selectivity ratio [5] | bioavailability [6] [%] | half-life [7] [min]
CCOC1OC(=O)C[C@@H]1NC(=O)[C@@H](CC(=O)NCCc1c(C)[nH]c2ccccc12)C(C)C (some centres undefined) | 76.2 | > 200 | > 200 | > 200 | > 200 | – | –
CCCO[C@H]1OC(=O)C[C@@H]1NC(=O)[C@@H](CC(=O)NCCc1cccc2ncccc12)C(C)C | – | > 200 | > 200 | > 200 | > 200 | 35 | 600
CCCO[C@@H]1OC(=O)C[C@@H]1NC(=O)[C@@H](CC(=O)NCCc1cccc2ncccc12)C(C)C | – | > 200 | > 200 | > 200 | > 200 | 9 | 120
CC(C)[C@H](CC(=O)NCCc1cccc2ncccc12)C(=O)N[C@H]1CC(=O)O[C@@H]1OC1CCCC1 | – | > 200 | > 200 | > 200 | > 200 | 5 | 306
CCO[C@@H]1OC(=O)CC1NC(=O)[C@@H]1CCCN2C(=O)CC[C@H](NC(=O)c3nccc4ccccc34)C(=O)N12 (some centres undefined) | 52.2 | > 200 | > 200 | > 200 | > 200 | – | –
CCOC1OC(=O)C[C@@H]1NC(=O)[C@@H](CC(=O)NCCc1cccc2ncccc12)C(C)C (some centres undefined) | 52.2 | > 200 | > 200 | > 200 | > 200 | – | –
CCOC1OC(=O)C[C@@H]1NC(=O)[C@@H](CC(=O)NCCn1c(C)nc2ccccc21)C(C)C (some centres undefined) | 96 | > 200 | > 200 | > 200 | > 200 | – | –
CCO[C@@H]1OC(=O)C[C@@H]1NC(=O)[C@@H](CC(=O)NCCc1cccc2ncccc12)C(C)C | – | > 200 | > 200 | > 200 | > 200 | 25 | 52.2
